Calls of active or inactive are those of the source. No cut-off for these calls is given here.
Key:
Histone deacetylase 1 [1] = biological target: T1, Histone deacetylase 1 (Homo sapiens, UniProt Q13547); test: Inhibition of recombinant HDAC1 (unknown origin) expressed in Escherichia coli BL21(DE3) after 60 mins using trichostatin A by label-free mass spectrometry-based SAMDI assay
MCF7 = test: Cytotoxicity against human MCF7 cells after 72 hrs by MTS assay; format: functional, cell-based
Outline: (§1)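 Cells kept in DMEM with 10% FBS and 1% penicillin-streptomycin, seeded in 96-well plates for 24 h, then exposed to a range of drug concentrations for 72 h at 0.1% DMSO; viability read by MTS assay per manufacturer's protocol.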

Histone deacetylase 8 = biological target: T2, Histone deacetylase 8 (Homo sapiens, UniProt Q9BY41); test: Inhibition of recombinant HDAC8 (unknown origin) expressed in Escherichia coli BL21(DE3) after 60 mins using trichostatin A by label-free mass spectrometry-based SAMDI assay
T2 sequence (Q9BY41 whole entry): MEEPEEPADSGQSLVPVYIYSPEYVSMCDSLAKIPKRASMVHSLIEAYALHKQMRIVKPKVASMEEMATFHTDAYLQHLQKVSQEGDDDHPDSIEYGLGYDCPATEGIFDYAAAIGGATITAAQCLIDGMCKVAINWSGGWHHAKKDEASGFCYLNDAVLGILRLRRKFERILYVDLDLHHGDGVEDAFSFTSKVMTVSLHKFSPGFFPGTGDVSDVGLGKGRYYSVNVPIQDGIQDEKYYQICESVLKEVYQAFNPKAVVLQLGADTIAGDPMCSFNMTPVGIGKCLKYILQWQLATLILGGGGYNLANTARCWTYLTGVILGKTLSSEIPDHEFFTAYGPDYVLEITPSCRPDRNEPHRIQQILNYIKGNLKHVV

Homo sapiens = species: Homo sapiens; conditions: at 1 µM
A549 = test: Cytotoxicity against human A549 cells after 72 hrs by MTS assay; format: functional, cell-based; outline: as §1
[2] = biological target: T3, Protein deacetylase HDAC6 (Homo sapiens, UniProt Q9UBN7); test: Inhibition of recombinant HDAC6 (unknown origin) expressed in Escherichia coli BL21(DE3) after 60 mins using trichostatin A by label-free mass spectrometry-based SAMDI assay
T3 sequence (Q9UBN7 whole entry): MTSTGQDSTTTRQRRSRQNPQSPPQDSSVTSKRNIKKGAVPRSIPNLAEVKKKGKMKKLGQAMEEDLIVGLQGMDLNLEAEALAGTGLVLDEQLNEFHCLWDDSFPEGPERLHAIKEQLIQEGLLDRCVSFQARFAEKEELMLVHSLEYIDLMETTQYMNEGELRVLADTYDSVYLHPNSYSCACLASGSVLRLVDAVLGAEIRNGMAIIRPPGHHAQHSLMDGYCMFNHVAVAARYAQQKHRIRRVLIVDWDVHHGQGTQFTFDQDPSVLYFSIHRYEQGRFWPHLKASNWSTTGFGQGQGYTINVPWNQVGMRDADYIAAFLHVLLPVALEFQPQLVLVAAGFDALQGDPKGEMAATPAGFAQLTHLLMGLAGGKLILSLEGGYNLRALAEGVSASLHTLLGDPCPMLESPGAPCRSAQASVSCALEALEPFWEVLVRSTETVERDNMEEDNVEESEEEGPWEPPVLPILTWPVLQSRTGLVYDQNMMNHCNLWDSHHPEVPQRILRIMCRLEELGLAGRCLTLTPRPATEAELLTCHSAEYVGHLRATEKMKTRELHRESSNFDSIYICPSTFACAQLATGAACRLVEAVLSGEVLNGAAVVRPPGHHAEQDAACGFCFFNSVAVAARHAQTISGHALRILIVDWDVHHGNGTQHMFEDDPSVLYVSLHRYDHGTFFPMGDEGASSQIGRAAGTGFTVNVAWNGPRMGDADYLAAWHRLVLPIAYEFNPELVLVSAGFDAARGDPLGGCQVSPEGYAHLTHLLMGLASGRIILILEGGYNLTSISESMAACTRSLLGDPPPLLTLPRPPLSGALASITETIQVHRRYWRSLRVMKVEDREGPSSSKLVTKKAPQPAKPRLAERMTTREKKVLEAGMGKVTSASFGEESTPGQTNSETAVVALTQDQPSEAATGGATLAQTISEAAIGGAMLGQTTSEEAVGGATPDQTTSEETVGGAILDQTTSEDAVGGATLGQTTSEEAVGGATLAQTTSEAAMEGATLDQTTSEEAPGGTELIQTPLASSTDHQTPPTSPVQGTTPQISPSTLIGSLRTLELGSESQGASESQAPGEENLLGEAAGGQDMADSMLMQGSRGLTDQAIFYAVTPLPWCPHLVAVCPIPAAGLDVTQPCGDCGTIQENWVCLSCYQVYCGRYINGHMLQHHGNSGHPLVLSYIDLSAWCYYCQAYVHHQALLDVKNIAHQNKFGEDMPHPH

[3] = Inhibition of NTHi-induced NF-kappaB activation in human BEAS-2B cells treated 1 hr before NTHi stimulation measured after 5 hrs by luciferase assay; format: cell-based
Vero = test: Cytotoxicity against African green monkey Vero cells after 72 hrs by MTS assay; format: cell-based; conditions: Chlorocebus sabaeus; outline: as §1
Histone deacetylase 1 [4] = biological target: T1, Histone deacetylase 1; test: Inhibition of recombinant HDAC1 (unknown origin) expressed in Escherichia coli BL21(DE3) at 10 uM after 60 mins using trichostatin A by label-free mass spectrometry-based SAMDI assay
BEAS-2B [5] = test: Antiinflammatory activity in human BEAS2B cells assessed as inhibition of NTHi-induced IL-1alpha mRNA expression at 1 uM treated 2 hrs before NTHi stimulation measured after 1.5 hrs by Q-PCR analysis; format: functional, cell-based
Outline: (§2)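 BEAS-2B cells pretreated 2 h with inhibitor at 1 μM, then stimulated 1.5 h with NTHi; PBS-treated cells as unstimulated control. Total RNA isolated with TRIzol, reverse transcribed, and TNF-α, IL-1α, IL-1β mRNA quantified by SYBR Green real-time PCR with 500 nM primers, reactions in triplicate; mean of n=3, representative of three independent experiments.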

BEAS-2B [6] = test: Antiinflammatory activity in human BEAS2B cells assessed as inhibition of NTHi-induced IL-1beta mRNA expression at 1 uM treated 2 hrs before NTHi stimulation measured after 1.5 hrs by Q-PCR analysis; format: functional, cell-based; outline: as §2
BEAS-2B [7] = test: Antiinflammatory activity in human BEAS2B cells assessed as inhibition of NTHi-induced TNFalpha mRNA expression at 1 uM treated 2 hrs before NTHi stimulation measured after 1.5 hrs by Q-PCR analysis; format: functional, cell-based; outline: as §2
[8] = Homo sapiens, MCF7, 72 h, read-out: IC50
[9] = Homo sapiens, A549, 72 h, read-out: IC50
[10] = Homo sapiens, BEAS-2B, read-out: IC50

T1 sequence (Q13547 whole entry): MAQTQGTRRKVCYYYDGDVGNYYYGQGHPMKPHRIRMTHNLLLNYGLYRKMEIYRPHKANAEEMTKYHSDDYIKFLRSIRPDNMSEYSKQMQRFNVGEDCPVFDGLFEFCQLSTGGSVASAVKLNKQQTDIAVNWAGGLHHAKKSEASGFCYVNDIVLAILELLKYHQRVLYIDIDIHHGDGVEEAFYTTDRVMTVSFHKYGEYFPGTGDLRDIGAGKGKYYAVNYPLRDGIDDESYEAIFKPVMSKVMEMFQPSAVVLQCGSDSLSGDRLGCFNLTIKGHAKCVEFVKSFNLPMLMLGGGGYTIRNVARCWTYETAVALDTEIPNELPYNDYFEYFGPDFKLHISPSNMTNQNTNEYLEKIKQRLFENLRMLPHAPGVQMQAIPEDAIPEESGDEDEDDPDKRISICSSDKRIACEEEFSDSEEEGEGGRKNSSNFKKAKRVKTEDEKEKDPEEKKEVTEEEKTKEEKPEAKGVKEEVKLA

inhibition (Histone deacetylase 1 [4]) [%]	Compound	IC50 (Histone deacetylase 1 [1]) [µM]	IC50 (MCF7; mcf7)	IC50 (Histone deacetylase 8) [µM]	Imax (Homo sapiens) [%]	IC50 (A549; a549)	IC50 [2] [µM]	IC50 [3]	IC50 (MCF7; [8]) [µM]	IC50 (Vero) [µM]	IC50 (A549; [9]) [µM]	IC50 [3, 10] [µM]	inhibition (BEAS-2B [5])	inhibition (BEAS-2B [6])	inhibition (BEAS-2B [7])
–	CC[C@H]1OC(=O)[C@H](C)C(=O)[C@H](C)[C@@H](O[C@@H]2O[C@H](C)C[C@H](N(C)Cc3cccc(-c4cn(CCCCCC(=O)NO)nn4)c3)[C@H]2O)[C@@](C)(OC)C[C@@H](C)C2=NCCN3C(=O)O[C@@]1(C)[C@H]3[C@H]2C	0.109	Not Active	3.23	71	Not Active	0.0175	Not Active	–	–	–	–	–	–	–
–	CC[C@@H]1OC(=O)[C@H](C)[C@@H](O[C@@H]2C[C@](C)(OC)[C@H](O)[C@@H](C)O2)[C@@H](C)[C@@H](O[C@@H]2O[C@H](C)C[C@H](N(C)Cc3cccc(-c4cn(CCCCCCC(=O)NO)nn4)c3)[C@H]2O)[C@](C)(O)C[C@@H](C)CN(C)[C@H](C)[C@@H](O)[C@]1(C)O	0.101	–	1.44	43.3	–	0.041	–	2.37	8.35	4.09	0.609	–	–	–
–	CC[C@@H]1OC(=O)[C@@H](C)[C@H](O[C@@H]2C[C@](C)(OC)[C@@](O)(CN(C)C)[C@@H](C)O2)[C@H](C)[C@H](O[C@@H]2O[C@H](C)C[C@H](N(C)Cc3ccc(-c4cn(CCCCCCC(=O)NO)nn4)cc3)[C@H]2O)[C@@](C)(OC)C[C@H](C)C(=O)[C@@H](C)[C@@H](O)[C@@]1(C)O	0.0333	–	2.21	33.4	–	0.0314	–	1.43	2.08	3.58	0.26	–	–	–
27	CC[C@H]1OC(=O)[C@H](C)[C@@H](O[C@@H]2C[C@](C)(OC)[C@@](O)(CN(C)Cc3ccc(-c4cn(CCCC(=O)NO)nn4)cc3)[C@@H](C)O2)[C@@H](C)[C@@H](O[C@H]2O[C@@H](C)C[C@@H](N(C)C)[C@@H]2O)[C@](C)(OC)C[C@@H](C)C(=O)[C@H](C)[C@H](O)[C@]1(C)O	> 10	–	2.53	–	–	0.361	–	–	–	–	–	–	–	–
–	CC[C@H]1OC(=O)[C@H](C)C(=O)[C@H](C)[C@@H](O[C@@H]2O[C@H](C)C[C@H](N(C)Cc3ccc(-c4cn(CCCCCCC(=O)NO)nn4)cc3)[C@H]2O)[C@@](C)(OC)C[C@@H](C)C2=NCCN3C(=O)O[C@@]1(C)[C@H]3[C@H]2C	0.0208	–	1.5	35.3	–	0.00699	–	1.98	–	2.19	0.0472	Active	Active	Active
–	CC[C@@H]1OC(=O)[C@@H](C)[C@H](O[C@H]2C[C@@](C)(OC)[C@@H](O)[C@H](C)O2)[C@H](C)[C@H](O[C@@H]2O[C@H](C)C[C@H](N(C)Cc3ccc(-c4cn(CCCCCCC(=O)NO)nn4)cc3)[C@H]2O)[C@@](C)(OC)C[C@H](C)C(=O)[C@@H](C)[C@@H](O)[C@@]1(C)O (stereo in doubt)	0.207	–	0.713	35.9	–	0.00667	–	2.86	4.9	2.29	0.243	–	–	–
–	CC[C@H]1OC(=O)[C@@H](C)[C@H](O[C@H]2C[C@@](C)(OC)[C@@H](O)[C@H](C)O2)[C@H](C)[C@H](O[C@H]2O[C@@H](C)C[C@@H](N(C)Cc3ccc(-c4cn(CCCCCCC(=O)NO)nn4)cc3)[C@@H]2O)[C@@](C)(O)C[C@H](C)CN(C)[C@@H](C)[C@H](O)[C@@]1(C)O (stereo in doubt)	0.0686	–	0.314	41.4	–	0.00729	–	4.08	5.9	2.32	0.28	–	–	–
–	CC[C@@H]1OC(=O)[C@@H](C)[C@H](O[C@H]2C[C@@](C)(OC)[C@](O)(CN(C)Cc3ccc(-c4cn(CCCCCCC(=O)NO)nn4)cc3)[C@H](C)O2)[C@H](C)[C@H](O[C@@H]2O[C@H](C)C[C@H](N(C)C)[C@H]2O)[C@@](C)(OC)C[C@H](C)C(=O)[C@@H](C)[C@@H](O)[C@@]1(C)O	0.0239	–	1.84	35.6	–	0.00285	–	0.69	1.55	0.99	0.197	Active	Active	Active
–	CC[C@@H]1OC(=O)[C@H](C)[C@@H](O[C@@H]2C[C@](C)(OC)[C@@](O)(CN(C)Cc3ccc(-c4cn(CCCCCC(=O)NO)nn4)cc3)[C@@H](C)O2)[C@@H](C)[C@@H](O[C@@H]2O[C@H](C)C[C@H](N(C)C)[C@H]2O)[C@](C)(O)C[C@@H](C)CN(C)[C@H](C)[C@@H](O)[C@]1(C)O	0.203	–	0.786	46.1	–	0.0319	–	–	–	–	0.368	–	–	–
–	CC[C@H]1OC(=O)[C@@H](C)[C@H](O[C@H]2C[C@@](C)(OC)[C@](O)(CN(C)C)[C@H](C)O2)[C@H](C)[C@H](O[C@H]2O[C@@H](C)C[C@@H](N(C)Cc3ccc(-c4cn(CCCCCCC(=O)NO)nn4)cc3)[C@@H]2O)[C@@](C)(O)C[C@H](C)CN(C)[C@@H](C)[C@H](O)[C@@]1(C)O	0.0795	–	0.749	43.4	–	0.0189	–	–	5.73	6.8	0.575	–	–	–
–	CC[C@@H]1OC(=O)[C@@H](C)[C@H](O[C@H]2C[C@@](C)(OC)[C@@H](O)[C@H](C)O2)[C@@H](C)[C@H](O[C@H]2O[C@@H](C)C[C@@H](N(C)C)[C@@H]2O)[C@](C)(O)C[C@H](C)CN(Cc2ccc(-c3cn(CCCCCCC(=O)NO)nn3)cc2)[C@H](C)[C@H](O)[C@@]1(C)O	0.0161	–	1.7	31.4	–	0.00472	–	6.3	6.66	8.28	0.244	Active	Active	Active

— ChEMBL document CHEMBL3734738, “A structure-activity relationship of non-peptide macrocyclic histone deacetylase inhibitors and their anti-proliferative and anti-inflammatory activities” (Bioorg Med Chem, 2015)
